Published values of several laboratories.
Protocols differ between the studies behind these lines.
Target: Substance-P receptor (TACR1, Homo sapiens, UniProt P25103)

COc1ccc(C(=O)NCc2cc(C(C)C)no2)cc1OC1CCN(C)CC1 gave an inhibition of 22% (ligand displacement; radioligand; 10 µM).
The inhibition of CN(CCN1CCC(OC(=O)Nc2ccccc2-c2ccccc2)CC1)C(=O)c1ccc(CN2CCC(C(N)=O)CC2)cc1 is reported as -6% (ligand displacement; radioligand; 1 µM).
The inhibition of CCCCCCCCCCCC(=O)OC[C@@H](COP(=O)(O)OCCNC(=O)c1ccc(Cn2c(=O)[nH]c3c(N)nc(OCCOC)nc32)cc1)OC(=O)CCCCCCCCCCC is reported as 23% (ligand displacement; radioligand; 10 µM).
CC(C)N1CCC[C@H]1CNC(=O)c1cn(C2CCCC2)c(=O)c2c1c1ccccc1n2C gave an inhibition of 23% (ligand displacement; radioligand; 10 µM).
O=C(Nc1cccnn1)N1CCN([C@@H]2CCOc3cc(C(F)(F)F)ccc32)CC1 has an inhibition of 38% (ligand displacement; 20 µM).
For c1ccc(C(NCCNC(c2ccccc2)c2ccccc2)c2ccccc2)cc1, the inhibition was 49% (cell-free assay; 10 µM).
With COc1ccc(S(=O)(=O)N2CCCCC2)cc1C the inhibition was less than 30% (ligand displacement; radioligand; 10 µM).
With CC(C)Cn1cnc2c(N)nc3ccccc3c21 the inhibition was -8% (ligand displacement; radioligand; 10 µM).
For C[C@H](C(=O)N[C@H]1COc2ccccc2[C@@H]1S(C)(=O)=O)c1ccc(F)cc1, the inhibition was 11% (cell-free assay; 10 µM).
